# Reference: ChEMBL document CHEMBL4406834, “Phenylthiazoles with nitrogenous side chain: An approach to overcome molecular obesity” (Eur J Med Chem, 2019)
# How the values were obtained:
# Assay type in all cases: functional
# Pseudomonas aeruginosa [1] = test: Bactericidal activity against Pseudomonas aeruginosa ATCC 15442
# Pseudomonas aeruginosa [2] = test: Bactericidal activity against Pseudomonas aeruginosa ATCC 27853
# Pseudomonas aeruginosa [3] = test: Antibacterial activity against Pseudomonas aeruginosa ATCC 15442
# Acinetobacter baumannii [4] = test: Antibacterial activity against Acinetobacter baumannii ATCC 19606; details: ATCC 19606 = CIP 70.34 = JCM 6841
# Escherichia coli [5] = test: Antibacterial activity against Escherichia coli BW25113
# Escherichia coli [6] = test: Bactericidal activity against TolC-deficient Escherichia coli JW55031
# Pseudomonas aeruginosa [7] = test: Antibacterial activity against Pseudomonas aeruginosa ATCC 27853
# Escherichia coli [8] = test: Antibacterial activity against TolC-deficient Escherichia coli JW55031
# Escherichia coli [9] = test: Bactericidal activity against Escherichia coli BW25113
# Klebsiella pneumoniae [10] = test: Antibacterial activity against Klebsiella pneumoniae BAA-1706
# Escherichia coli [11] = test: Antibacterial activity against Escherichia coli ATCC 25922
# Klebsiella pneumoniae [12] = test: Bactericidal activity against Klebsiella pneumoniae BAA-1706
# Acinetobacter baumannii [13] = test: Bactericidal activity against Acinetobacter baumannii ATCC 19606; details: ATCC 19606 = CIP 70.34 = JCM 6841
# Escherichia coli [14] = test: Bactericidal activity against Escherichia coli ATCC 25922
# Staphylococcus aureus = test: Antibacterial activity against methicillin-resistant Staphylococcus aureus NRS384 USA300 after 18 to 20 hrs by broth microdilution assay
# Summary of the method: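 Broth microdilution per CLSI. Strains grown aerobically overnight on tryptone soy agar at 37 °C, adjusted to 0.5 McFarland, then diluted in cation-adjusted Mueller-Hinton broth to about 5 × 10^5 CFU/mL. Compounds (10 mg/mL DMSO stocks) serially diluted. Incubated aerobically at 37 °C for 18-20 h. MIC is the lowest concentration with no visible growth.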
molecule,measurement,setting,value
GENTAMICIN,MBC,Pseudomonas aeruginosa [1],2 µg/mL
same,MBC,Pseudomonas aeruginosa [2],4 µg/mL
same,MIC,Pseudomonas aeruginosa [3],2 µg/mL
same,MIC,Acinetobacter baumannii [4],32 µg/mL
same,MIC,Escherichia coli [5],< 0.5 µg/mL
same,MBC,Escherichia coli [6],< 0.5 µg/mL
same,MIC,Pseudomonas aeruginosa [7],2 µg/mL
same,MIC,Escherichia coli [8],< 0.5 µg/mL
same,MBC,Escherichia coli [9],< 0.5 µg/mL
same,MIC,Klebsiella pneumoniae [10],4 µg/mL
same,MIC,Escherichia coli [11],1 µg/mL
same,MBC,Klebsiella pneumoniae [12],4 µg/mL
same,MBC,Acinetobacter baumannii [13],32 µg/mL
same,MBC,Escherichia coli [14],1 µg/mL
C/C(=N\NC(=N)N)c1sc(-c2ccc(N3CCCC3)cc2)nc1C,MIC,Staphylococcus aureus,16 µg/mL
C/C(=N\NC(=N)N)c1sc(-c2ccc(N3CCCCCC3)cc2)nc1C,MIC,Staphylococcus aureus,> 128 µg/mL
C/C(=N\NC(=N)N)c1sc(-c2ccc(N3CCCCCCC3)cc2)nc1C,MIC,Staphylococcus aureus,128 µg/mL
C/C(=N\NC(=N)N)c1sc(-c2ccc(N3CCC3)cc2)nc1C,MIC,Staphylococcus aureus,> 128 µg/mL
C/C(=N\NC(=N)N)c1sc(-c2ccc(N3CCC4CCCCC4C3)cc2)nc1C (configuration not stated),MIC,Staphylococcus aureus,> 128 µg/mL
C/C(=N\NC(=N)N)c1sc(-c2ccc(N3CCC(C)CC3)cc2)nc1C,MIC,Staphylococcus aureus,16 µg/mL
C/C(=N\NC(=N)N)c1sc(-c2ccc(-n3ccnc3)cc2)nc1C,MIC,Staphylococcus aureus,16 µg/mL
C/C(=N\NC(=N)N)c1sc(-c2ccc(N3CCOCC3)cc2)nc1C,MIC,Staphylococcus aureus,> 128 µg/mL
